One experiment deals with MDA-MB-435. In words: Antiproliferative activity against human MDA-MB-435 cells after 48 hrs by SRB assay. The experiment is classed as functional, cell-based. The note with it: MDA-MB-435, 48 h. Background: Sulforhodamine B stains cellular protein and so reports cell mass.
Experiment [1] in a line: Inhibition of tubulin polymerization in rat A10 cells after 18 hrs by indirect immunofluorescence technique. The experiment is classed as cell-based. The procedure, abridged: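 A-10 cells were exposed to a range of concentrations for 18 hr, fixed, and stained with a β-tubulin antibody for microtubules and with DAPI for DNA. Percent microtubule loss was scored visually at each concentration, averaged over 3 independent experiments, and plotted against concentration to calculate EC50.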

Bounds are passed on as bounds.

This note sets out measurements from ChEMBL document CHEMBL1144660, “Docking and hydropathic scoring of polysubstituted pyrrole compounds with antitubulin activity” (Bioorg Med Chem, 2008).

What is called IC50 is the concentration that gives 50% inhibition. One may read the EC50 as the concentration needed to bring the measured effect to its halfway point. Low values mean an effect from little substance, high ones a need for much substance.

In the case of `CCOC(=O)c1[nH]c(Br)c(-c2cccc(OC)c2)c1Br`, the values for the half-maximal inhibitory concentration (IC50) in the experiment on MDA-MB-435 (read-out: IC50) and with MDA-MB-435 (read-out: Log IC50 (converted)) were 0.278 µM and 0.282 µM, respectively. The compound also showed an EC50 in experiment [1] of 2.4 µM.

In the case of `COC(=O)c1c(-c2ccc(OC)c(OC)c2)c(-c2ccc(OC)c(OC)c2)cn1CCc1ccc(OC)c(OC)c1`, the IC50 with MDA-MB-435 (read-out: IC50) and in the experiment on MDA-MB-435 (read-out: Log IC50 (converted)) was 10 µM in each case. In experiment [1], this compound gave an EC50 above 50 µM.

In the case of `CCOC(=O)c1cc(-c2ccc(OC)cc2)c(C(=O)c2ccc(OC)cc2)[nH]1`, the figures for the IC50 in the experiment on MDA-MB-435 (read-out: IC50) and in the experiment with MDA-MB-435 (read-out: Log IC50 (converted)) were 2.6 µM and 2.63 µM, respectively. The compound further had an EC50 in experiment [1] above 50 µM.

With `CCOC(=O)c1[nH]c(C(=O)c2ccc(OC)cc2)c(-c2ccc(OC)cc2)c1Br`, the IC50 in the experiment with MDA-MB-435 (read-out: IC50) is 1.9 µM; in the experiment with MDA-MB-435 (read-out: Log IC50 (converted)), 1.91 µM. In addition, in experiment [1], the EC50 is above 50 µM.

For `CCOC(=O)c1c[nH]c(C(=O)c2ccc(OC)cc2)c1-c1ccc(OC)cc1`, the IC50 in the experiment on MDA-MB-435 (read-out: IC50) and in the experiment with MDA-MB-435 (read-out: Log IC50 (converted)) was 10 µM throughout. Besides, the EC50 in experiment [1] was above 50 µM.

In the case of `CCOC(=O)c1[nH]c(Br)c(-c2ccc(Cl)cc2)c1Br`, the IC50 in the experiment with MDA-MB-435 (read-out: IC50) is 0.919 µM; in the experiment with MDA-MB-435 (read-out: Log IC50 (converted)) it was 0.912 µM. Besides, the 50% effective concentration (EC50) in experiment [1] was above 50 µM.

Turning to `CCOC(=O)c1[nH]c(Br)c(-c2ccc(OC)cc2)c1Br`, the IC50 is 0.361 µM in the experiment with MDA-MB-435 (read-out: IC50) and 0.363 µM in the experiment on MDA-MB-435 (read-out: Log IC50 (converted)). Moreover, in experiment [1], the EC50 came to 5.1 µM.

As for `CCOC(=O)c1[nH]c(Br)c(-c2ccc3ccccc3c2)c1Br`, the IC50 in the experiment on MDA-MB-435 (read-out: IC50) was 1.4 µM; in the experiment with MDA-MB-435 (read-out: Log IC50 (converted)) it was 1.41 µM. Besides, a half-maximal effect in experiment [1] (EC50) was put at 7.5 µM.

Regarding `CCOC(=O)c1[nH]c(Br)c(-c2ccc(Br)cc2)c1Br`, the IC50 in the experiment on MDA-MB-435 (read-out: IC50) is 0.312 µM; in the experiment with MDA-MB-435 (read-out: Log IC50 (converted)), 0.309 µM. The compound also showed an EC50 in experiment [1] above 50 µM.

`CCOC(=O)c1[nH]c(C(=O)c2ccc(OC)cc2)c(-c2ccc(OC)cc2)c1-c1ccc(OC)cc1`: the IC50 in the experiment on MDA-MB-435 (read-out: IC50) is 4.2 µM; in the experiment with MDA-MB-435 (read-out: Log IC50 (converted)) it was 4.27 µM. In addition, in experiment [1], the EC50 is above 50 µM.

As for `CCOC(=O)c1[nH]c(Br)c(-c2ccccc2)c1Br`, the IC50 in the experiment on MDA-MB-435 (read-out: IC50) and with MDA-MB-435 (read-out: Log IC50 (converted)) was 10 µM throughout. For the same compound, the EC50 in experiment [1] was above 50 µM.

For the compound `COc1ccc(C(=O)c2[nH]c(C(=O)c3ccc(OC)cc3)c(-c3ccc(OC)cc3)c2-c2ccc(OC)cc2)cc1`, the half-inhibitory concentration (IC50) with MDA-MB-435 (read-out: IC50) was above 20 µM; with MDA-MB-435 (read-out: Log IC50 (converted)), 200 µM. The same compound yielded an EC50 in experiment [1] above 50 µM.

Turning to `CCOC(=O)c1[nH]c(Br)c(-c2ccc(C)cc2)c1Br`, the half-inhibitory concentration (IC50) in the experiment on MDA-MB-435 (read-out: IC50) was 2.2 µM; in the experiment with MDA-MB-435 (read-out: Log IC50 (converted)) it was 2 µM. For the same compound, in experiment [1], the EC50 is above 50 µM.

On to `CCOC(=O)c1cc(-c2ccc(OC)cc2)c(Cl)[nH]1`, for which the IC50 with MDA-MB-435 (read-out: IC50) was 5 µM; in the experiment on MDA-MB-435 (read-out: Log IC50 (converted)) it was 5.01 µM. In experiment [1], this compound showed an EC50 above 50 µM.

With `CCOC(=O)c1[nH]c(Br)c(-c2ccc(OC)c(OC)c2)c1Br`, in the experiment with MDA-MB-435 (read-out: Log IC50 (converted)), the IC50 was 0.0182 µM.

Consider `COc1cc2c(c(OC)c1OC)-c1ccc(OC)c(=O)cc1C(NC(=O)CS)CC2` (centres undefined), for which the half-maximal inhibitory concentration (IC50) with MDA-MB-435 (read-out: IC50) and in the experiment with MDA-MB-435 (read-out: Log IC50 (converted)) was 2 µM throughout.

For the compound `CCOC(=O)c1[nH]c(Br)c(-c2cc(OC)c(OC)c(OC)c2)c1Br`, the IC50 in the experiment on MDA-MB-435 (read-out: IC50) was 13 µM; in the experiment with MDA-MB-435 (read-out: Log IC50 (converted)) it was 12.9 µM. For the same compound, in experiment [1], the EC50 was above 50 µM.

Turning to `CCOC(=O)c1[nH]c(Br)c(-c2cc(OC)c(OC)cc2Br)c1Br`, the IC50 was 1.1 µM in the experiment on MDA-MB-435 (read-out: IC50) and 1.12 µM in the experiment on MDA-MB-435 (read-out: Log IC50 (converted)). Moreover, the EC50 in experiment [1] was determined as 7.1 µM.

As for `CCOC(=O)c1[nH]cc(-c2ccc(OC)cc2)c1-c1ccc(OC)cc1`, the IC50 in the experiment with MDA-MB-435 (read-out: IC50) is above 10 µM; in the experiment with MDA-MB-435 (read-out: Log IC50 (converted)) it was 100 µM. In experiment [1], this compound displayed an EC50 above 50 µM.
